These results are taken from ChEMBL document CHEMBL4184332, “Discovery of Novel Nonsteroidal Anti-Inflammatory Drugs and Carbonic Anhydrase Inhibitors Hybrids (NSAIDs-CAIs) for the Management of Rheumatoid Arthritis” (J Med Chem, 2018).

Data set [1] deals with Rattus norvegicus. In words: Antiarthritic activity in CFA-induced Sprague-Dawley rat rheumatoid arthritis model assessed as increase in tolerated weight on ipsilateral paw at 1 mg/kg, po measured at 60 mins by paw pressure test. In kind it is functional, organism-based. The procedure, abridged:
(§1)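 Rats: Sprague Dawley, 200-250 g, given 50 μl CFA intra-articularly into the tibiotarsal joint; controls got saline. On day 14, compounds in 1% CMC were given orally. An analgesimeter applied increasing pressure to the dorsal hind paw with a blunt conical probe until vocalization or withdrawal, read in grams, cut-off 120 g. Rats below 40 g or above 75 g before dosing were excluded. Values are mean (S.E.M.) of 8 rats from 2 experiments.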

Data set [2] concerns Rattus norvegicus. The data set can be described thus: Antiarthritic activity in CFA-induced Sprague-Dawley rat rheumatoid arthritis model assessed as difference between weight burden on contralateral and ipsilateral paw at 0.1 mg/kg, po measured at 15 to 30 mins by incapacitance test (reference value: 54.2 +/- 5.1 g). The data set is classed as functional.
For data set [3], the system named is Rattus norvegicus. In words: Antiarthritic activity in CFA-induced Sprague-Dawley rat rheumatoid arthritis model assessed as difference between weight burden on contralateral and ipsilateral paw at 10 mg/kg, po measured at 30 mins by incapacitance test (reference value: 54.2 +/- 5.1 g). The data set is classed as functional.
Data set [4] relates to Rattus norvegicus. The data set can be described thus: Antiarthritic activity in CFA-induced Sprague-Dawley rat rheumatoid arthritis model assessed as tolerated weight on ipsilateral paw at 1 mg/kg, po measured at 30 mins by paw pressure test (reference value: 43.5 +/- 0.5 g). In kind it is functional. An outline of the steps: as §1
The test system of data set [5] is Rattus norvegicus. In words: Antiarthritic activity in CFA-induced Sprague-Dawley rat rheumatoid arthritis model assessed as decrease in difference between weight burden on contralateral and ipsilateral paw at 0.1 mg/kg, po measured up to 45 mins by incapacitance test. In kind it is functional, organism-based.
A further data set concerns the target Carbonic anhydrase 9 (Homo sapiens, UniProt Q16790). In words: Inhibition of recombinant human carbonic anhydrase-9 catalytic domain incubated for 15 mins by stopped-flow CO2 hydrase assay.
In data set [6] the test system is Rattus norvegicus. In words: Antiarthritic activity in CFA-induced Sprague-Dawley rat rheumatoid arthritis model assessed as tolerated weight on ipsilateral paw at 10 mg/kg, po measured at 30 mins by paw pressure test (reference value: 43.5 +/- 0.5 g). In kind it is functional. An outline of the steps: as §1
The next data set has as its target Carbonic anhydrase 4 (Homo sapiens, UniProt P22748). The data set can be described thus: Inhibition of recombinant human carbonic anhydrase-4 incubated for 15 mins by stopped-flow CO2 hydrase assay.
The subject of data set [7] is Rattus norvegicus. In words: Antiarthritic activity in CFA-induced Sprague-Dawley rat rheumatoid arthritis model assessed as difference between weight burden on contralateral and ipsilateral paw at 1 mg/kg, po measured at 30 mins by incapacitance test (reference value: 54.2 +/- 5.1 g). The data set is classed as functional.
The next data set concerns the target Carbonic anhydrase 12 (Homo sapiens, UniProt O43570). In words: Inhibition of recombinant human carbonic anhydrase-12 incubated for 15 mins by stopped-flow CO2 hydrase assay.
Data set [8] concerns Rattus norvegicus. In words: Antiarthritic activity in CFA-induced Sprague-Dawley rat rheumatoid arthritis model assessed as tolerated weight on ipsilateral paw at 0.1 mg/kg, po measured at 15 mins by paw pressure test (reference value: 43.5 +/- 0.5 g). In kind it is functional. The procedure, abridged: as §1
The next data set addresses Carbonic anhydrase 2 (Homo sapiens, UniProt P00918). In words: Inhibition of recombinant human carbonic anhydrase-2 incubated for 15 mins by stopped-flow CO2 hydrase assay.
The subject of data set [9] is Rattus norvegicus. The data set can be described thus: Antiarthritic activity in CFA-induced Sprague-Dawley rat rheumatoid arthritis model assessed as increase in tolerated weight on ipsilateral paw at 10 mg/kg, po measured up to 75 mins by paw pressure test. In kind it is functional, organism-based. An outline of the steps: as §1
For data set [10], the species on record is Rattus norvegicus. The data set can be described thus: Change in pain threshold of contralateral paw of CFA-induced Sprague-Dawley rat rheumatoid arthritis model by paw pressure test. In kind it is organism-based. The settings on record: in vivo. The procedure, abridged:
as §1

For another data set, the target named is Carbonic anhydrase 1 (Homo sapiens, UniProt P00915). In words: Inhibition of recombinant human carbonic anhydrase-1 incubated for 15 mins by stopped-flow CO2 hydrase assay.
Data set [11] deals with Rattus norvegicus. In words: Antiarthritic activity in CFA-induced Sprague-Dawley rat rheumatoid arthritis model assessed as increase in tolerated weight on ipsilateral paw at 0.1 mg/kg, po measured up to 45 mins by paw pressure test. In kind it is functional, organism-based. An outline of the steps:
as §1

Calls of active or inactive are those of the source.

Chain of Carbonic anhydrase 1 (P00915 whole entry): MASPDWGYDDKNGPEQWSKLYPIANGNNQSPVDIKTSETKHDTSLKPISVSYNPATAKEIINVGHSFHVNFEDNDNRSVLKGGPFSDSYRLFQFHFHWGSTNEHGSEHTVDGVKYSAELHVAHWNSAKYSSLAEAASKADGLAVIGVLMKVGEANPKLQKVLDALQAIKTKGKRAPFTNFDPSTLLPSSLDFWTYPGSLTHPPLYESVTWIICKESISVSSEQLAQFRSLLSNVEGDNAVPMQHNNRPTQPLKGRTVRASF
Chain of Carbonic anhydrase 4 (P22748 whole entry): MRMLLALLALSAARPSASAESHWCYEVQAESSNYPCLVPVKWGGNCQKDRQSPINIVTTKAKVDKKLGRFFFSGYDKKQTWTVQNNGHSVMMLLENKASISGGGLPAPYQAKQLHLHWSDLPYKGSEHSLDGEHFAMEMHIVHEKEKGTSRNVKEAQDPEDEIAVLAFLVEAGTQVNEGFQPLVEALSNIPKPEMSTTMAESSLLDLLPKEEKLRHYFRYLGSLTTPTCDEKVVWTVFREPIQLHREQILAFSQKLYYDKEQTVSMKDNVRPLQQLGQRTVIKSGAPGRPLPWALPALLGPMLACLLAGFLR
Chain of Carbonic anhydrase 12 (O43570 whole entry): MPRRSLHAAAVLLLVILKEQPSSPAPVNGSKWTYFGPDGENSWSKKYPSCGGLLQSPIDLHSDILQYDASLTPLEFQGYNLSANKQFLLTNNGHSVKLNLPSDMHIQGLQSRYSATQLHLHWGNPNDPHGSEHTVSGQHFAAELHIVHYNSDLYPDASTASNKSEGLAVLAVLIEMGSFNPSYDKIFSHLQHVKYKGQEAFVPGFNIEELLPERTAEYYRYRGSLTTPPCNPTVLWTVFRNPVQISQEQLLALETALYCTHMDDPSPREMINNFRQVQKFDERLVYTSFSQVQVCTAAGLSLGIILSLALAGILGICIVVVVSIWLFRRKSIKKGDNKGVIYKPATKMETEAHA

For `NS(=O)(=O)c1ccc(CCNC(=O)Cc2ccccc2Nc2c(Cl)cccc2Cl)cc1`, the result with Rattus norvegicus [1] was inactive. In addition, the Activity in the data set on Rattus norvegicus [2] is reported as 39 g; in the data set on Rattus norvegicus [3] it was 14.7 g; in the data set with Rattus norvegicus [4] it was 56.7 g; with Rattus norvegicus [6], 66.3 g; with Rattus norvegicus [7], 20.6 g; in the data set with Rattus norvegicus [8], 52.5 g. The Activity result in the data set listed under Rattus norvegicus [10] was “Non-Toxic”. Also, the outcome in the data set on Rattus norvegicus [5], with Rattus norvegicus [9] and in the data set on Rattus norvegicus [11] was Active. Also, the Ki – broadly, the dissociation constant of the complex between target and ligand, obtained from inhibition or displacement – is 43.3 nM on Carbonic anhydrase 9; 8.65 µM at Carbonic anhydrase 4; 90.2 nM at Carbonic anhydrase 12; 43.7 nM at Carbonic anhydrase 2; 68.4 nM on Carbonic anhydrase 1.
